The record followed here is ChEMBL document CHEMBL4513216, “Probing the Open Global Health Chemical Diversity Library for Multistage-Active Starting Points for Next-Generation Antimalarials” (ACS Infect Dis, 2020).

A short description of the data set: Toxicity liver stage against HepG2, at 10uM. The class given is cell-based. The arrangement: test concentration 10 uM, cell line HepG2-A16-CD81EGFP. Particulars: human, HepG2-A16-CD81EGFP cells; read-out: INHIBITION
An outline of the steps:
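Uninfected HepG2-A16-CD81EGFP cells, 3 × 10^3 per well, 1536-well, plated on prespotted compound at 10 μM final, parasite-free screening media added to match infected plates; puromycin 10 μM positive, DMSO 0.5% negative; run in parallel with 48 h PbLuc assay at 37 °C, 5% CO2; viability by CellTiter-Glo luminescence, normalized to controls.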
As for `CCn1c(=NC(=O)CSCC(=O)Nc2nccs2)sc2ccccc21`, the cytotoxicity at 10 µM is -2.17%.

In the case of `c1ncc2c(n1)CN(CC1CCCCO1)CC2` (stereo unspecified), the cytotoxicity at 10 µM worked out at 2.93%.

Take `CCS(=O)(=O)N1CCc2ccc(NC(=O)Nc3ccccc3)cc21`: the cytotoxicity at 10 µM amounted to 42.2%.

For `CCc1cc(=O)[nH]c(-n2nc(C3CC3)cc2NC(=O)C2CC2)n1`, the cytotoxicity at 10 µM came out at 26.5%.

`COCCNC(=O)Cn1c(C)cc2nc(SC)n(CC(C)C)c(=O)c21`: the cytotoxicity at 10 µM is -14.6%.

As to `COc1ccc(-c2nnsc2C(=O)N2CCC(C(N)=O)CC2)cc1`, the cytotoxicity at 10 µM is -1.7%.

In the case of `COCCCNC1N=C(n2nc(C)cc2C)Nc2sc3c(c21)CCCC3` (stereo unspecified), the cytotoxicity at 10 µM was 10.6%.

Turning to `O=C(c1ccc(COc2ccc(Cl)cc2)o1)N1N=CCC1(O)C(F)(F)F` (stereo unspecified), the cytotoxicity at 10 µM came out at 30%.

`O=C1CC(c2ccc(C(=O)O)cc2)c2c(sc3c2CCCC3)N1` (stereo unspecified): the cytotoxicity at 10 µM was -5.14%.

On to `Cc1cc2c(cc1Cl)C=CC1(CCN(C(=O)N3CCOCC3)CC1)O2`, for which the cytotoxicity at 10 µM turned out to be 23.2%.

As to `CC(C)Nc1cc(-c2c[nH]nc2C2CCN(C(=O)C3CCC3)C2)ccn1` (stereo unspecified), the cytotoxicity at 10 µM is 81.8%.

As to `CC(C)C[C@H](N)COc1cccc(F)c1Oc1ccc(Cl)cc1`, the cytotoxicity at 10 µM stood at 84.7%.

As to `Cc1ccc(Nc2nccc(C3CCN(CC(N)=O)C3)n2)nc1` (stereo unspecified), the cytotoxicity at 10 µM is -16.7%.

Turning to `COc1cc(C)c(CN2CCc3nc4ccsc4c(=O)n3CC2)cc1C`, the cytotoxicity at 10 µM was -15.7%.

In the case of `Cc1cc(-c2cnc(NCc3ccc4c(c3)OCO4)nc2C(C)C)on1`, the cytotoxicity at 10 µM is -1.23%.

Turning to `COC(=O)c1ncccc1N1CCCCC1`, the cytotoxicity at 10 µM is -8.77%.

For `CCN(C)S(=O)(=O)N1CCCC(c2nc(-c3ccccc3)c[nH]2)C1` (stereo unspecified), the cytotoxicity at 10 µM was -8.02%.

For `COc1cc(NC(=O)N(C)C(C2CC2)C2CC2)ncn1`, the cytotoxicity at 10 µM is -6.69%.

In the case of `Cc1noc(C)c1CN(C)CCc1nc(-c2cccc(Cl)c2)no1`, the cytotoxicity at 10 µM is 16.6%.

Take `Cc1nn(C)c(C)c1CCNC(C)c1ccc(-n2ccnc2C)cc1` (stereo unspecified): the cytotoxicity at 10 µM amounted to 31.6%.

In the case of `O=C(Nc1nccs1)C1CCCN1Cc1ccccn1` (stereo unspecified), the cytotoxicity at 10 µM is -20%.

Consider `c1cnnc(N2CCCC2CNCCc2cccs2)c1` (stereo unspecified), for which the cytotoxicity at 10 µM is -0.555%.

In the case of `c1ccc(C2CCCN(c3cncc(-n4cccn4)n3)CC2)cc1` (stereo unspecified), the cytotoxicity at 10 µM stood at 48%.

For the compound `COc1ccc(Br)c(C(=O)NCC2CC2)c1`, the cytotoxicity at 10 µM stood at 23.4%.

On to `N#Cc1ccc(OCC(O)CN2CCN(c3nccs3)CC2)cc1` (stereo unspecified), for which the cytotoxicity at 10 µM came to 2.06%.

For `Cc1nc(COc2ccc(CNCCn3cccn3)cc2)cs1`, the cytotoxicity at 10 µM is -8.96%.

In the case of `COCC(=O)NCc1cccc(OCCN(C)C2CCOCC2)c1`, the cytotoxicity at 10 µM came to 8.35%.

`O=C(CN1CCCC1Cn1cncn1)NCC1(c2ccccc2)CC1` (stereo unspecified): the cytotoxicity at 10 µM stood at 4.74%.

Turning to `O=C(c1c[nH]c(=O)[nH]1)N1CCc2ccccc21`, the cytotoxicity at 10 µM amounted to 81.9%.

On to `Cc1cn2c(n1)C(CNCC1=Cc3cc(Cl)ccc3OC1)CCC2` (stereo unspecified), for which the cytotoxicity at 10 µM turned out to be 33.3%.

For the compound `CC(C)n1nc2c(cc1=O)CN(c1ncnc3sccc13)CC2`, the cytotoxicity at 10 µM was 49.7%.

As for `Cc1ccc(-c2nc(CSCCC(=O)NC(N)=O)co2)cc1`, the cytotoxicity at 10 µM was -2.69%.

Consider `Fc1cccc2ncnc(NCC3(N4CCOCC4)CCSC3)c12` (stereo unspecified), for which the cytotoxicity at 10 µM was 50.6%.

With `N#Cc1ccc(CN(CC(N)=O)C2CCCC2)cc1`, the cytotoxicity at 10 µM was determined as 38%.

Turning to `CCc1nc(CN2CCCC(Nc3ncnc4ccsc34)C2)no1` (stereo unspecified), the cytotoxicity at 10 µM came to 52.2%.

Take `Cc1ncc(C(=O)NC2CCN(CCOc3ccc(Br)cc3)CC2)s1`: the cytotoxicity at 10 µM turned out to be 7.28%.

As for `CC1CCN(c2nc3c(cnn3-c3ccccc3)c(=O)[nH]2)CC1`, the cytotoxicity at 10 µM is -9.5%.

As for `NC(=O)C1CN(C(=O)Nc2cc(Cl)cc(Cl)c2)CCO1` (stereo unspecified), the cytotoxicity at 10 µM came out at 55.1%.

For `Cc1ccc(CN2CCC3(CC2)C(=O)NCCN3CC2CC2)o1`, the cytotoxicity at 10 µM is -66.8%.

Take `Cc1cn2c(=O)c(-c3ccnc(N(C)C4CCCCC4)n3)cnc2s1`: the cytotoxicity at 10 µM stood at 9.49%.

Consider `Cc1cncc(NC(=O)c2ccc(CN3CC[C@H](O)C3)cc2)c1`, for which the cytotoxicity at 10 µM stood at 12.4%.

Consider `Cc1noc(-c2ccnc(Oc3ccc(CN4CCCC4)cc3C)c2)n1`, for which the cytotoxicity at 10 µM came out at 51.4%.

Turning to `CC(C)c1cc(NCc2csc(N(C)C)n2)nc(N)n1`, the cytotoxicity at 10 µM was 31.8%.

On to `Cc1cnc(C)c(Oc2ccc(CN3CCCC3)cc2Cl)n1`, for which the cytotoxicity at 10 µM was -1.37%.

For the compound `CN(C)CCNC(=O)c1ccc(S(=O)(=O)N[C@@H]2CCNC2)cc1`, the cytotoxicity at 10 µM is -49.2%.

`CCc1[nH]c2c(CNc3cc(C)nc(NC)n3)cc(C)cc2c1C`: the cytotoxicity at 10 µM is -41%.

With `Cc1ccccc1N1CCN(c2nc(N(C)C)nc3c2CCNC3)CC1`, the cytotoxicity at 10 µM amounted to 8.97%.

With `Cc1ccccc1CC1(CO)CCCN(c2ncnc3sccc23)C1` (stereo unspecified), the cytotoxicity at 10 µM worked out at 27.5%.

Consider `CCCc1cncnc1N1CCC(NCc2cc3ccccc3[nH]2)CC1`, for which the cytotoxicity at 10 µM amounted to 15.8%.

As for `Cc1c(-c2cnn(C)c2)nc(N)c(C#N)c1-c1ccc(CO)o1`, the cytotoxicity at 10 µM was -117%.

In the case of `COc1ccccc1C1CCN(c2ccc3cc[nH]c3n2)CC1`, the cytotoxicity at 10 µM is -6.78%.

For the compound `CC(C)(C)c1cn(CC2CCCN(c3cnc4ccccc4n3)C2)nn1` (stereo unspecified), the cytotoxicity at 10 µM was determined as 42.9%.

Turning to `FC(F)(F)c1nc(NC2CCCCC2)c2ccccc2n1`, the cytotoxicity at 10 µM came to 29.7%.

Take `COCc1noc(-c2ccc(N3CCCCC3CO)nc2)n1` (stereo unspecified): the cytotoxicity at 10 µM is -2.38%.

With `FC(F)(F)c1nc(NC2CCCC2)c2ccccc2n1`, the cytotoxicity at 10 µM came out at 15.8%.

As for `Cc1ccccc1-c1noc(CN2CCC(N3CCNC3=O)CC2)n1`, the cytotoxicity at 10 µM is 11.6%.

As for `Cc1cnn(C2CN(Cc3nc(-c4ccccc4C)no3)C2)c1`, the cytotoxicity at 10 µM was -10.6%.

Turning to `O=C(c1cc(Cl)c[nH]1)N1CCCC(c2cc(C(F)(F)F)[nH]n2)C1` (stereo unspecified), the cytotoxicity at 10 µM amounted to 18%.

Regarding `Cc1cccc(C(=O)NCc2ccc(N3CCCCCC3)nc2)n1`, the cytotoxicity at 10 µM was -5.34%.

As for `Cc1nc(C)n(CC2CCCN(c3ncnc4ccccc34)C2)n1` (stereo unspecified), the cytotoxicity at 10 µM came out at 17.4%.

Turning to `COc1c(CNCc2ccc(C(=O)N(C)C(C)C)cc2)c(C)nn1C`, the cytotoxicity at 10 µM is 33.2%.

Regarding `COc1c(C)cnc(CN2CCC(N(C)C(C)C(N)=O)CC2)c1C` (stereo unspecified), the cytotoxicity at 10 µM was -3.38%.

With `Cc1cccc(NC2CCN(C(=O)Nc3cc(F)cc(F)c3)CC2)n1`, the cytotoxicity at 10 µM is -0.961%.

As for `Cc1ccoc1C(=O)NC1CCN(Cc2csc3c(F)cccc23)CC1`, the cytotoxicity at 10 µM is 1.13%.

`c1ccc(Sc2ccc3c(c2)OCO3)c(CNC2=NCCN2)c1`: the cytotoxicity at 10 µM stood at 17.6%.

Regarding `Cc1nnc(N2CC[C@H]3C[C@H](C(=O)N(C)C)O[C@@H]3C2)s1`, the cytotoxicity at 10 µM was -80.9%.

Consider `O=C1N(Cc2cccnc2)CCC12CCCN(c1ncccn1)C2` (stereo unspecified), for which the cytotoxicity at 10 µM was -10.9%.

In the case of `O=C(NC1CC1)[C@@H]1CCO[C@@H]2CCN(CC3CCC3)C[C@@H]21`, the cytotoxicity at 10 µM was -101%.

On to `O=C(NCc1cc(=O)n2c(n1)CN(CC1CC1)CCC2)c1ccsc1`, for which the cytotoxicity at 10 µM is -103%.

Consider `c1cnc(N2CCC3(CC2)CC(NCC2CC2)c2ccccc23)nc1` (stereo unspecified), for which the cytotoxicity at 10 µM was determined as 22.4%.

Consider `CC(C)c1nnc(N2C[C@H]3CC[C@@H](C2)N(Cc2ccccc2)C3)s1`, for which the cytotoxicity at 10 µM was -3.86%.
